Reference: ChEMBL document CHEMBL1255475, “Mutant prevention concentrations of four carbapenems against gram-negative rods” (2010)
Converted amounts (≈) assume the structure as drawn.

Tests used:
Format in all cases: functional
Acinetobacter baumannii [1] = test: Antibacterial activity against Acinetobacter baumannii A931 assessed as mutant prevention concentration after overnight incubation
Acinetobacter baumannii [2] = test: Antibacterial activity against Acinetobacter baumannii A890 assessed as mutant prevention concentration after overnight incubation
Acinetobacter baumannii [3] = test: Antibacterial activity against Acinetobacter baumannii A901 assessed as mutant prevention concentration after overnight incubation
Klebsiella pneumoniae [4] = test: Antibacterial activity against beta-lactamase-positive ESBL-negative Klebsiella pneumoniae E480 assessed as mutant prevention concentration after overnight incubation
Method in brief: (§1)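 Overnight growth on blood trypticase soy agar (35°C, air) was resuspended in 0.9% saline and counted on drug-free Mueller-Hinton agar. […] Colonies were retested by agar dilution to confirm mutants. MPC was the lowest concentration preventing resistant-mutant growth.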

Klebsiella pneumoniae [5] = test: Antibacterial activity against beta-lactamase-positive ESBL-negative Klebsiella pneumoniae E479 assessed as mutant prevention concentration after overnight incubation; method in brief: as §1
Klebsiella pneumoniae [6] = test: Antibacterial activity against beta-lactamase-positive ESBL-negative Klebsiella pneumoniae E473 assessed as mutant prevention concentration after overnight incubation; method in brief: as §1
Klebsiella pneumoniae [7] = test: Antibacterial activity against beta-lactamase-positive ESBL-positive Klebsiella pneumoniae E457 assessed as mutant prevention concentration after overnight incubation; method in brief: as §1
Klebsiella pneumoniae [8] = test: Antibacterial activity against beta-lactamase-positive ESBL-negative Klebsiella pneumoniae E507 assessed as mutant prevention concentration after overnight incubation; method in brief: as §1
Klebsiella pneumoniae [9] = test: Antibacterial activity against beta-lactamase-positive ESBL-negative Klebsiella pneumoniae E511 assessed as mutant prevention concentration after overnight incubation; method in brief: as §1
Pseudomonas aeruginosa [10] = test: Antibacterial activity against Pseudomonas aeruginosa P332 assessed as mutant prevention concentration after overnight incubation
Pseudomonas aeruginosa [11] = test: Antibacterial activity against Pseudomonas aeruginosa P340 assessed as mutant prevention concentration after overnight incubation
Pseudomonas aeruginosa [12] = test: Antibacterial activity against Pseudomonas aeruginosa P341 assessed as mutant prevention concentration after overnight incubation
Pseudomonas aeruginosa [13] = test: Antibacterial activity against Pseudomonas aeruginosa P358 assessed as mutant prevention concentration after overnight incubation
Pseudomonas aeruginosa [14] = test: Antibacterial activity against Pseudomonas aeruginosa P376 assessed as mutant prevention concentration after overnight incubation
Acinetobacter baumannii [15] = test: Antibacterial activity against Acinetobacter baumannii A848 assessed as mutant prevention concentration after overnight incubation
Acinetobacter baumannii [16] = test: Antibacterial activity against Acinetobacter baumannii A850 assessed as mutant prevention concentration after overnight incubation
Acinetobacter baumannii [17] = test: Antibacterial activity against Acinetobacter baumannii A911 assessed as mutant prevention concentration after overnight incubation
Acinetobacter baumannii [18] = test: Antibacterial activity against Acinetobacter baumannii A910 assessed as mutant prevention concentration after overnight incubation
Acinetobacter baumannii [19] = test: Antibacterial activity against Acinetobacter baumannii A884 assessed as mutant prevention concentration after overnight incubation
Acinetobacter baumannii [20] = test: Antibacterial activity against Acinetobacter baumannii A928 assessed as mutant prevention concentration after overnight incubation
Acinetobacter baumannii [21] = test: Antibacterial activity against Acinetobacter baumannii A908 assessed as mutant prevention concentration after overnight incubation
Escherichia coli [22] = test: Antibacterial activity against beta-lactamase-negative Escherichia coli E346 assessed as mutant prevention concentration after overnight incubation
Escherichia coli [23] = test: Antibacterial activity against beta-lactamase-negative Escherichia coli E408 assessed as mutant prevention concentration after overnight incubation
Escherichia coli [24] = test: Antibacterial activity against beta-lactamase-negative Escherichia coli E409 assessed as mutant prevention concentration after overnight incubation
Escherichia coli [25] = test: Antibacterial activity against beta-lactamase-positive ESBL-negative Escherichia coli E415 assessed as mutant prevention concentration after overnight incubation; method in brief: as §1
Escherichia coli [26] = test: Antibacterial activity against beta-lactamase-positive ESBL-positive Escherichia coli E456 assessed as mutant prevention concentration after overnight incubation; method in brief: as §1
Escherichia coli [27] = test: Antibacterial activity against beta-lactamase-positive ESBL-negative Escherichia coli E483 assessed as mutant prevention concentration after overnight incubation; method in brief: as §1
Klebsiella pneumoniae [28] = test: Antibacterial activity against beta-lactamase-negative Klebsiella pneumoniae E357 assessed as mutant prevention concentration after overnight incubation
Klebsiella pneumoniae [29] = test: Antibacterial activity against beta-lactamase-negative Klebsiella pneumoniae E358 assessed as mutant prevention concentration after overnight incubation
Klebsiella pneumoniae [30] = test: Antibacterial activity against beta-lactamase-negative Klebsiella pneumoniae E360 assessed as mutant prevention concentration after overnight incubation
Klebsiella pneumoniae [31] = test: Antibacterial activity against beta-lactamase-negative Klebsiella pneumoniae E361 assessed as mutant prevention concentration after overnight incubation
Klebsiella pneumoniae [32] = test: Antibacterial activity against beta-lactamase-positive ESBL-negative Klebsiella pneumoniae E480 incubated up to 7 days by agar dilution method; details: E480, 168 h
Klebsiella pneumoniae [33] = test: Antibacterial activity against beta-lactamase-positive ESBL-positive Klebsiella pneumoniae E475 incubated up to 7 days by agar dilution method; details: E475, 168 h
Klebsiella pneumoniae [34] = test: Antibacterial activity against beta-lactamase-positive ESBL-positive Klebsiella pneumoniae E478 incubated up to 7 days by agar dilution method; details: E478, 168 h
Escherichia coli [35] = test: Antibacterial activity against beta-lactamase-negative Escherichia coli E348 incubated up to 7 days by agar dilution method; details: E348, 168 h
Escherichia coli [36] = test: Antibacterial activity against beta-lactamase-positive ESBL-negative Escherichia coli E412 incubated up to 7 days by agar dilution method; details: E412, 168 h
Method in brief: (§2)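 MIC by CLSI agar dilution, with quality-control strains in each run. Beta-lactamase status was set by 30 μg cefazolin Kirby-Bauer disk diffusion. ESBL status was set by cefotaxime and ceftazidime disks (30 μg) with and without clavulanic acid (10 μg).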

Escherichia coli [37] = test: Antibacterial activity against beta-lactamase-positive ESBL-negative Escherichia coli E437 incubated up to 7 days by agar dilution method; details: E437, 168 h; method in brief: as §2
Escherichia coli [38] = test: Antibacterial activity against beta-lactamase-negative Escherichia coli E424 […] by agar dilution method
Escherichia coli [39] = test: Antibacterial activity against beta-lactamase-positive ESBL-positive Escherichia coli E446 incubated up to 7 days by agar dilution method; details: E446, 168 h; method in brief: as §2
Escherichia coli [40] = test: Antibacterial activity against beta-lactamase-positive ESBL-positive Escherichia coli E450 incubated up to 7 days by agar dilution method; details: E450, 168 h; method in brief: as §2
Escherichia coli [41] = test: Antibacterial activity against beta-lactamase-positive ESBL-positive Escherichia coli E452 incubated up to 7 days by agar dilution method; details: E452, 168 h; method in brief: as §2
Escherichia coli [42] = test: Antibacterial activity against beta-lactamase-positive ESBL-positive Escherichia coli E456 incubated up to 7 days by agar dilution method; details: E456, 168 h; method in brief: as §2
Escherichia coli [43] = test: Antibacterial activity against beta-lactamase-positive ESBL-positive Escherichia coli E459 incubated up to 7 days by agar dilution method; details: E459, 168 h; method in brief: as §2
Escherichia coli [44] = test: Antibacterial activity against beta-lactamase-positive ESBL-positive Escherichia coli E451 incubated up to 7 days by agar dilution method; details: E451, 168 h; method in brief: as §2
Escherichia coli [45] = test: Antibacterial activity against beta-lactamase-positive ESBL-negative Escherichia coli E484 incubated up to 7 days by agar dilution method; details: E484, 168 h
Klebsiella pneumoniae [46] = test: Antibacterial activity against beta-lactamase-negative Klebsiella pneumoniae E419 incubated up to 7 days by agar dilution method; details: E419, 168 h
Klebsiella pneumoniae [47] = test: Antibacterial activity against beta-lactamase-negative Klebsiella pneumoniae E418 incubated up to 7 days by agar dilution method; details: E418, 168 h

## C[C@@H](O)[C@H]1C(=O)N2C(C(=O)O)=C(SCCNC=N)C[C@H]12 [IMIPENEM ANHYDROUS]
Acinetobacter baumannii [1]
  MPC: 1 µg/mL
Acinetobacter baumannii [2]
  MPC: 1 µg/mL
Acinetobacter baumannii [3]
  MPC: 8 µg/mL
Klebsiella pneumoniae [4]
  MPC: >16 µg/mL
Klebsiella pneumoniae [5]
  MPC: 32 µg/mL
Klebsiella pneumoniae [6]
  MPC: 16 µg/mL
Klebsiella pneumoniae [7]
  MPC: 0.5 µg/mL
Klebsiella pneumoniae [8]
  MPC: 64 µg/mL
Klebsiella pneumoniae [9]
  MPC: 64 µg/mL
Pseudomonas aeruginosa [10]
  MPC: 16 µg/mL
Pseudomonas aeruginosa [11]
  MPC: 2 µg/mL
Pseudomonas aeruginosa [12]
  MPC: 32 µg/mL
Pseudomonas aeruginosa [13]
  MPC: 128 µg/mL
Pseudomonas aeruginosa [14]
  MPC: 64 µg/mL
Acinetobacter baumannii [15]
  MPC: 8 µg/mL
Acinetobacter baumannii [16]
  MPC: 8 µg/mL
Acinetobacter baumannii [17]
  MPC: 8 µg/mL
Acinetobacter baumannii [18]
  MPC: 8 µg/mL
Acinetobacter baumannii [19]
  MPC: 4 µg/mL
Acinetobacter baumannii [20]
  MPC: 1 µg/mL
Acinetobacter baumannii [21]
  MPC: 1 µg/mL
Escherichia coli [22]
  MPC: 0.5 µg/mL
Escherichia coli [23]
  MPC: 1 µg/mL
Escherichia coli [24]
  MPC: 1 µg/mL
Escherichia coli [25]
  MPC: 0.5 µg/mL
Escherichia coli [26]
  MPC: 1 µg/mL
Escherichia coli [27]
  MPC: 4 µg/mL
Klebsiella pneumoniae [28]
  MPC: 1 µg/mL
Klebsiella pneumoniae [29]
  MPC: 0.5 µg/mL
Klebsiella pneumoniae [30]
  MPC: 1 µg/mL
Klebsiella pneumoniae [31]
  MPC: 1 µg/mL

## C[C@@H](O)[C@H]1C(=O)N2C(C(=O)O)=C(S[C@@H]3CN[C@H](C(=O)N(C)C)C3)[C@H](C)[C@H]12 [MEROPENEM]
Klebsiella pneumoniae [32]
  MIC: 2 µg/mL (≈ 5.22 µM)
Klebsiella pneumoniae [33]
  MIC: 4 µg/mL (≈ 10.4 µM)
Klebsiella pneumoniae [34]
  MIC: 2 µg/mL (≈ 5.22 µM)
Escherichia coli [35]
  MIC: 0.03 µg/mL (≈ 0.0782 µM)
Escherichia coli [36]
  MIC: 0.06 µg/mL (≈ 0.156 µM)
Escherichia coli [37]
  MIC: 0.06 µg/mL (≈ 0.156 µM)
Escherichia coli [38]
  MIC: 0.03 µg/mL (≈ 0.0782 µM)
Escherichia coli [39]
  MIC: 0.03 µg/mL (≈ 0.0782 µM)
Escherichia coli [40]
  MIC: 0.03 µg/mL (≈ 0.0782 µM)
Escherichia coli [41]
  MIC: 0.03 µg/mL (≈ 0.0782 µM)
Escherichia coli [42]
  MIC: 0.03 µg/mL (≈ 0.0782 µM)
Escherichia coli [43]
  MIC: 0.03 µg/mL (≈ 0.0782 µM)
Escherichia coli [44]
  MIC: 0.03 µg/mL (≈ 0.0782 µM)
Escherichia coli [45]
  MIC: 1 µg/mL (≈ 2.61 µM)
Klebsiella pneumoniae [46]
  MIC: 0.06 µg/mL (≈ 0.156 µM)
Klebsiella pneumoniae [47]
  MIC: 0.06 µg/mL (≈ 0.156 µM)
Acinetobacter baumannii [1]
  MPC: 4 µg/mL
Acinetobacter baumannii [2]
  MPC: 1 µg/mL
Acinetobacter baumannii [3]
  MPC: 8 µg/mL
Klebsiella pneumoniae [4]
  MPC: 16 µg/mL
Klebsiella pneumoniae [5]
  MPC: 32 µg/mL
Klebsiella pneumoniae [6]
  MPC: 16 µg/mL
Klebsiella pneumoniae [7]
  MPC: 0.125 µg/mL
Klebsiella pneumoniae [8]
  MPC: >64 µg/mL
Klebsiella pneumoniae [9]
  MPC: 64 µg/mL
Pseudomonas aeruginosa [10]
  MPC: 32 µg/mL
Pseudomonas aeruginosa [11]
  MPC: 4 µg/mL
Pseudomonas aeruginosa [12]
  MPC: 8 µg/mL
Pseudomonas aeruginosa [13]
  MPC: 32 µg/mL
Pseudomonas aeruginosa [14]
  MPC: 16 µg/mL
Acinetobacter baumannii [15]
  MPC: 32 µg/mL
Acinetobacter baumannii [16]
  MPC: 16 µg/mL
Acinetobacter baumannii [17]
  MPC: 8 µg/mL
Acinetobacter baumannii [18]
  MPC: 4 µg/mL
Acinetobacter baumannii [19]
  MPC: 8 µg/mL
Acinetobacter baumannii [20]
  MPC: 4 µg/mL
Acinetobacter baumannii [21]
  MPC: 4 µg/mL
Escherichia coli [22]
  MPC: 0.06 µg/mL
Escherichia coli [23]
  MPC: 0.06 µg/mL
Escherichia coli [24]
  MPC: 0.06 µg/mL
Escherichia coli [25]
  MPC: 0.125 µg/mL
Escherichia coli [26]
  MPC: 0.125 µg/mL
Escherichia coli [27]
  MPC: 4 µg/mL
Klebsiella pneumoniae [28]
  MPC: 0.125 µg/mL
Klebsiella pneumoniae [29]
  MPC: 0.06 µg/mL
Klebsiella pneumoniae [30]
  MPC: 0.125 µg/mL
Klebsiella pneumoniae [31]
  MPC: 0.125 µg/mL
